Results from ChEMBL document CHEMBL3822380, “Simple avarone mimetics as selective agents against multidrug resistant cancer cells” (Eur J Med Chem, 2016).
pIC50: −log10 of the molar value. In brackets after ≈: the same amount, converted by molar mass. Activity calls are given as the source filed them.

Columns and labels:
Saccharomyces cerevisiae = assay: Antifungal activity against Saccharomyces cerevisiae ATCC 9763 by broth microdilution method; format: functional
Method in brief: (§1)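 Broth microdilution per NCCLS. Compounds dissolved in DMSO as 10 mg/mL stock, diluted in Mueller Hinton broth (bacteria) or Sabouraud dextrose broth (fungi). Amikacin served as the positive control for bacteria and nystatin for fungi.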

NCI-H460 [1] = assay: Cytotoxicity against multidrug resistant human NCI-H460 cells after 72 hrs by MTT assay; format: functional, cell-based; conditions: NCI-H460, 72 h
Method in brief: (§2)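 Seeding in 96-well plates at 1000 (NCI-H460), 2000 (NCI-H460/R) or 4000 (HaCaT) cells/well, treated after 24 h for 72 h. MTT at 0.4 mg/mL final, 4 h at 37 °C. Formazan dissolved in DMSO, absorbance read at 540 nm. Inhibition % = (1 − A treated/A untreated)×100. IC30 and IC50 obtained by linear regression.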

NCI-H460 [2] = assay: Induction of mitochondrial membrane potential depolarization in human NCI-H460 cells at 25 uM after 15 mins by JC1-staining-based flow cytometric analysis; format: functional, cell-based
Method in brief: (§3)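 Cells treated with 25 µM compound, with CDDP 5 µM as control. Stained with JC-1 for 15 min at 37 °C in a CO2 incubator, washed twice in assay buffer and resuspended in PBS. Flow cytometry read red aggregate (FL2-H) versus green monomer (FL1-H) fluorescence. Live cells were also imaged by fluorescence microscopy.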

NCI-H460 [3] = assay: Induction of superoxide anion generation in human NCI-H460 cells at 25 uM after 72 hrs by DHE staining-based flow cytometric analysis relative to control; format: functional, cell-based
Method in brief: (§4)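 Seeded as for cell death (50,000 or 100,000 cells/well), treated 72 h at 25 µM, with CDDP 5 µM as control. Adherent cells trypsinized and loaded with 1 µM DHE for 30 min at 37 °C in the dark, then washed twice in PBS. Flow cytometry at ex 488/em 585 nm (FL2-H). Mean fluorescence intensity corrected for autofluorescence and compared with untreated control.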

Aspergillus brasiliensis = assay: Antifungal activity against Aspergillus brasiliensis ATCC 16404 by broth microdilution method; format: functional; method in brief: as §1
NCI-H460 [4] = assay: Induction of apoptosis in multidrug resistant human NCI-H460 cells assessed as dead cells at 25 uM after 72 hrs by annexin-V/propidium iodide staining-based flow cytometric analysis (reference value: 1.5%); format: functional
HaCaT [5] = assay: Induction of superoxide anion generation in human HaCaT cells at 25 uM after 72 hrs by DHE staining-based flow cytometric analysis relative to control; format: cell-based; method in brief: as §4
NCI-H460 [6] = assay: Cytotoxicity against human NCI-H460 cells after 72 hrs by MTT assay; format: functional, cell-based; conditions: NCI-H460, 72 h; method in brief: as §2
Pseudomonas aeruginosa = assay: Antibacterial activity against Pseudomonas aeruginosa ATCC 9027 by broth microdilution method; format: functional; method in brief: as §1
Micrococcus luteus [7] = assay: Antibacterial activity against Micrococcus luteus ATCC 4698 by broth microdilution method; format: functional; conditions: NCTC 2665; method in brief: as §1
Bacillus spizizenii = assay: Antibacterial activity against Bacillus subtilis ATCC 6633 by broth microdilution method; format: functional; method in brief: as §1
HaCaT [8] = assay: Induction of apoptosis in human HaCaT cells assessed as early apoptotic cells at 25 uM after 72 hrs by annexin-V/propidium iodide staining-based flow cytometric analysis (reference value: 0.2%); format: cell-based
[9] = Selectivity ratio of IC30/IC50 for human HaCaT cells to IC30/IC50 for human NCI-H460 cells; format: ADME, cell-based; conditions: HaCaT cells versus NCI-H460 cells
Method in brief: (§5)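 Fold threshold of 1.5 used to call selectivity to cancer cells, resistance, or selectivity to MDR cells.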

[10] = Induction of apoptosis in human HaCaT cells assessed as live cells at 25 uM after 72 hrs by annexin-V/propidium iodide staining-based flow cytometric analysis (reference value: 96.8%); format: cell-based; conditions: read-out: Activity
NCI-H460 [11] = assay: Induction of apoptosis in human NCI-H460 cells assessed as early apoptotic cells at 25 uM after 72 hrs by annexin-V/propidium iodide staining-based flow cytometric analysis (reference value: 0.3%); format: functional
Candida albicans = assay: Antifungal activity against Candida albicans ATCC 10231 by broth microdilution method; format: functional; method in brief: as §1
HaCaT [12] = assay: Induction of apoptosis in human HaCaT cells assessed as dead cells at 25 uM after 72 hrs by annexin-V/propidium iodide staining-based flow cytometric analysis (reference value: 2.8%); format: cell-based
Proteus hauseri = assay: Antibacterial activity against Proteus hauseri ATCC 13315 by broth microdilution method; format: functional; method in brief: as §1
HaCaT [13] = assay: Induction of apoptosis in human HaCaT cells assessed as late apoptotic/necrotic cells at 25 uM after 72 hrs by annexin-V/propidium iodide staining-based flow cytometric analysis (reference value: 0.2%); format: cell-based
HaCaT [14] = assay: Cytotoxicity against human HaCaT cells after 72 hrs by MTT assay; format: cell-based; conditions: for pIC50: Homo sapiens, HaCaT; for IC30: human, hacat; method in brief: as §2
NCI-H460 [15] = assay: Induction of apoptosis in human NCI-H460 cells assessed as live cells at 25 uM after 72 hrs by annexin-V/propidium iodide staining-based flow cytometric analysis (reference value: 98.3%); format: functional
HaCaT [16] = assay: Induction of mitochondrial membrane potential depolarization in human HaCaT cells at 25 uM after 15 mins by JC1-staining-based flow cytometric analysis; format: cell-based; conditions: 0.25 h; method in brief: as §3
NCI-H460 [17] = assay: Induction of superoxide anion generation in multidrug resistant human NCI-H460 cells at 25 uM after 72 hrs by DHE staining-based flow cytometric analysis relative to control; format: functional, cell-based; method in brief: as §4
NCI-H460 [18] = assay: Selectivity ratio of IC30/IC50 for human NCI-H460 cells to IC30/IC50 for multidrug resistant human NCI-H460 cells; format: functional; method in brief: as §5
Staphylococcus aureus = assay: Antibacterial activity against Staphylococcus aureus ATCC 6538 by broth microdilution method; format: functional; method in brief: as §1
[19] = Selectivity ratio of IC30/IC50 for human HaCaT cells to IC30/IC50 for multidrug resistant human NCI-H460 cells; format: ADME, cell-based; conditions: HaCaT cells versus multidrug resistant NCI-H460 cells; method in brief: as §5
NCI-H460 [20] = assay: Induction of mitochondrial membrane potential depolarization in multidrug resistant human NCI-H460 cells at 25 uM after 15 mins by JC1-staining-based flow cytometric analysis; format: functional, cell-based; method in brief: as §3
NCI-H460 [21] = assay: Induction of apoptosis in multidrug resistant human NCI-H460 cells assessed as live cells at 25 uM after 72 hrs by annexin-V/propidium iodide staining-based flow cytometric analysis (reference value: 96.4%); format: functional
Salmonella enteritidis = assay: Antibacterial activity against Salmonella enterica subsp. enterica serovar Enteritidis ATCC 13076 by broth microdilution method; format: functional; method in brief: as §1
NCI-H460 [22] = assay: Induction of apoptosis in multidrug resistant human NCI-H460 cells assessed as early apoptotic cells at 25 uM after 72 hrs by annexin-V/propidium iodide staining-based flow cytometric analysis (reference value: 1.1%); format: functional
Micrococcus luteus [23] = assay: Antibacterial activity against Micrococcus luteus ATCC 10240 by broth microdilution method; format: functional; method in brief: as §1
Clostridium sporogenes = assay: Antibacterial activity against Clostridium sporogenes ATCC 19404 by broth microdilution method; format: functional; method in brief: as §1
NCI-H460 [24] = assay: Induction of apoptosis in human NCI-H460 cells assessed as dead cells at 25 uM after 72 hrs by annexin-V/propidium iodide staining-based flow cytometric analysis (reference value: 1.2%); format: functional
NCI-H460 [25] = assay: Induction of apoptosis in multidrug resistant human NCI-H460 cells assessed as late apoptotic/necrotic cells at 25 uM after 72 hrs by annexin-V/propidium iodide staining-based flow cytometric analysis (reference value: 1%); format: functional
Kocuria rhizophila = assay: Antibacterial activity against Kocuria rhizophila ATCC 9341 by broth microdilution method; format: functional; conditions: DC2201; method in brief: as §1
Escherichia coli = assay: Antibacterial activity against Escherichia coli ATCC 25922 by broth microdilution method; format: functional; method in brief: as §1
NCI-H460 [26] = assay: Induction of apoptosis in human NCI-H460 cells assessed as late apoptotic/necrotic cells at 25 uM after 72 hrs by annexin-V/propidium iodide staining-based flow cytometric analysis (reference value: 0.2%); format: functional
NCI-H460 [27] = assay: Resistance index, ratio of IC30/IC50 for multidrug resistant human NCI-H460 cells to IC30/IC50 for human NCI-H460 cells; format: functional; method in brief: as §5

Structure (SMILES) | MIC (Saccharomyces cerevisiae) | IC30 (NCI-H460 [1]) | pIC50 (NCI-H460 [1]) | MIC (Aspergillus brasiliensis) | IC30 (NCI-H460 [6]) | pIC50 (NCI-H460 [6]) | MIC (Pseudomonas aeruginosa) | MIC (Micrococcus luteus [7]) | MIC (Bacillus spizizenii) | selectivity ratio [9] | MIC (Candida albicans) | MIC (Proteus hauseri) | pIC50 (HaCaT [14]) | IC30 (HaCaT [14]) | MIC (Staphylococcus aureus) | selectivity ratio [19] | MIC (Salmonella enteritidis) | MIC (Micrococcus luteus [23]) | MIC (Clostridium sporogenes) | MIC (Kocuria rhizophila) | other results
CC(C)(C)C1=CC(=O)C=C(NCCc2ccccc2)C1=O | 34 µM (≈ 9.63 µg/mL) | 3 µM | 5.22 | 1110 µM (≈ 313 µg/mL) | 7 µM | 4.85 | 4420 µM (≈ 1250 µg/mL) | 2210 µM (≈ 626 µg/mL) | 4420 µM (≈ 1250 µg/mL) | ≤ 1.5 | 34 µM (≈ 9.63 µg/mL) | 17700 µM (≈ 5010 µg/mL) | 4.64 | 19 µM | 9 µM (≈ 2.55 µg/mL) | ≤ 1.5 | 4420 µM (≈ 1250 µg/mL) | 34 µM (≈ 9.63 µg/mL) | 4420 µM (≈ 1250 µg/mL) | 17700 µM (≈ 5010 µg/mL) | Activity (NCI-H460 [2]): Active; Activity (NCI-H460 [3]): inactive; Activity (NCI-H460 [4]): 40.3%; Activity (HaCaT [5]): Non-toxic; Activity (HaCaT [8]): 4.1%; viability at 72 h, 25 µM [10]: 74.8%; Activity (NCI-H460 [11]): 2.4%; Activity (HaCaT [12]): 14.2%; Activity (HaCaT [13]): 6.9%; Activity (NCI-H460 [15]): 66.1%; Activity (HaCaT [16]): Non-toxic; Activity (NCI-H460 [17]): Active; selectivity ratio (NCI-H460 [18]): <=1.5; Activity (NCI-H460 [20]): Active; Activity (NCI-H460 [21]): 45.9%; Activity (NCI-H460 [22]): 2%; Activity (NCI-H460 [24]): 22%; Activity (NCI-H460 [25]): 11.8%; MIC (Escherichia coli): 9 µM (≈ 2.55 µg/mL); Activity (NCI-H460 [26]): 9.5%
CCCCNC1=CC(=O)C(C(C)(C)C)=CC1=O | 154 µM (≈ 36.2 µg/mL) | 19 µM | 4.14 | 2460 µM (≈ 580 µg/mL) | 5 µM | 4.44 | 620 µM (≈ 146 µg/mL) | 2470 µM (≈ 581 µg/mL) | 1240 µM (≈ 291 µg/mL) | ≤ 1.5 | 77 µM (≈ 18.1 µg/mL) | 1240 µM (≈ 291 µg/mL) | < 4.00 | 50 µM | 38 µM (≈ 8.94 µg/mL) | ≤ 1.5 | 620 µM (≈ 146 µg/mL) | 38 µM (≈ 8.94 µg/mL) | 1240 µM (≈ 291 µg/mL) | 2470 µM (≈ 581 µg/mL) | Ratio (NCI-H460 [27]): <=1.5; MIC (Escherichia coli): 19 µM (≈ 4.47 µg/mL)
